The source made the active and inactive calls. The rule behind the calls is not given here.

The source of these data is ChEMBL document CHEMBL1143660, “Structure-activity relationship studies of a series of novel delta-lactam-based histone deacetylase inhibitors” (J Med Chem, 2007).

The test system of assay [1] is RAW264.7. In words: Inhibition of LPS-stimulated NO production in RAW264.7 cells after 24 hrs […]. In kind it is functional, cell-based. To be noted: Mus musculus, RAW264.7, 24 h. The essentials:
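RAW264.7 murine macrophages stimulated with LPS and treated with inhibitor at 0.1 to 10 µM; suppression of NO production measured and IC50 calculated; values are means of at least three experiments.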
For orientation: In an ELISA, binding on a coated surface is turned into a signal by an enzyme label.

Another assay relates to PC-3. In words: Growth inhibition of PC3 cells by SRB assay. In kind it is functional. The following applies: Homo sapiens. (In general: In SRB staining, fixed cells bind dye roughly in proportion to their protein.)
The target in the next assay is Histone deacetylase. Briefly: Inhibition of HDAC in HeLa cells by fluorescent activity assay. It is filed as cell-based, Homo sapiens.
A further assay relates to HCT-15. Briefly: Growth inhibition of HCT15 cells by SRB assay. It is filed as functional, Homo sapiens.
The next assay relates to ACHN. In words: Growth inhibition of ACHN cells by SRB assay. It is filed as functional. The following applies: Homo sapiens.
The subject of assay [2] is RAW264.7. Briefly: Inhibition of LPS-stimulated TNFalpha production in RAW264.7 cells after 24 hrs by ELISA. In kind it is functional, cell-based. The following applies: Mus musculus, RAW264.7, 24 h.
Assay [3] has as its system MDA-MB-231. In words: Growth inhibition of human MDA-MB-231 cells by SRB assay. In kind it is functional.
A further assay has as its system LOX IMVI. In words: Growth inhibition of LOX-IMVI cells by SRB assay. The following applies: Homo sapiens. It is filed as functional.
In a further assay the test system is NCI-H23. In words: Growth inhibition of NCI-H23 cells by SRB assay. It is filed as functional. The following applies: Homo sapiens.
Assay [4] deals with MDA-MB-231. Briefly: Inhibition of tumor growth in MDA-MB-231 cells xenografted BALA/c nude mouse at 30 mg/kg, ip. It is filed as functional, Homo sapiens. The following applies: MDA-MB-231, ip, route intraperitoneal.

In the case of `O=C(CCC1=CCCN(CCc2ccccc2)C1=O)NO`, the IC50 (in general, the point on the concentration scale where inhibition reaches its midpoint) stood at 4.27 µM in the assay with RAW264.7 [1], 0.35 µM on Histone deacetylase (read-out: IC50) and 1.9 µM with RAW264.7 [2]. The GI50 (in general, the concentration at which growth is held to half of that of the control) in the assay on PC-3 came to 8.58 µM; with HCT-15 (Homo sapiens, HCT-15) it was 8.16 µM; in the assay with ACHN, 7.76 µM; with MDA-MB-231 [3] (Homo sapiens, MDA-MB-231), 1.62 µM; in the assay with LOX IMVI, 5.84 µM.

Consider `CN1CCC=C(CCC(=O)NO)C1=O`, for which the IC50 in the assay on RAW264.7 [1], against Histone deacetylase and in the assay with RAW264.7 [2] was > 10 µM in each case.

With `O=C(CC1=CCCN(CCCCc2ccccc2)C1=O)NO`, the IC50 in the assay on RAW264.7 [1], against Histone deacetylase and in the assay with RAW264.7 [2] was > 10 µM in each case.

Turning to `O=C(CCCC1=CCCN(CCCCc2ccccc2)C1=O)NO`, the IC50 in the assay on RAW264.7 [1] was 6.74 µM; at Histone deacetylase, > 10 µM; in the assay with RAW264.7 [2], > 10 µM.

As for `O=C(CCCCCCC(=O)Nc1ccccc1)NO` [VORINOSTAT], the GI50 in the assay with HCT-15 is 0.82 µM; with MDA-MB-231 [3], 0.66 µM.

`O=C(CCCC1=CCCN(CCc2ccccc2)C1=O)NO`: the half-inhibitory concentration (IC50) in the assay with RAW264.7 [1], against Histone deacetylase and in the assay with RAW264.7 [2] was > 10 µM each time.

For `O=C(CC1=CCCN(Cc2ccccc2)C1=O)NO`, the IC50 with RAW264.7 [1], at Histone deacetylase and with RAW264.7 [2] was > 10 µM each time.

Take `O=C(CC1=CCCN(CCc2ccccc2)C1=O)NO`: the half-inhibitory concentration (IC50) in the assay with RAW264.7 [1], on Histone deacetylase and in the assay on RAW264.7 [2] was > 10 µM throughout.

In the case of `O=C(CCCC1=CCCN(CCCc2ccccc2)C1=O)NO`, the values for the half-inhibitory concentration (IC50) with RAW264.7 [1], on Histone deacetylase and in the assay with RAW264.7 [2] were 6.57 µM, 3.21 µM and > 10 µM, respectively.

On to `C=CCN1CCC=C(CCC(=O)NO)C1=O`, for which the half-inhibitory concentration (IC50) was > 10 µM with RAW264.7 [1], 4.27 µM at Histone deacetylase (read-out: IC50) and 11 µM in the assay with RAW264.7 [2].

As for `O=C(CCC1=CCCN(Cc2ccccc2)C1=O)NO`, the figures for the half-inhibitory concentration (IC50) in the assay on RAW264.7 [1], at Histone deacetylase (read-out: IC50) and in the assay on RAW264.7 [2] were 3.09 µM, 0.67 µM and 3.31 µM, respectively. Moreover, the outcome in the assay on HCT-15 (Homo sapiens) was inactive. In addition, halving of growth with MDA-MB-231 [3] (Homo sapiens, MDA-MB-231) (GI50) required 4.26 µM.

`O=C(CCC1=CCCN(CCCc2ccccc2)C1=O)NO`: the IC50 with RAW264.7 [1] was 2.71 µM; against Histone deacetylase, 0.27 µM; in the assay with RAW264.7 [2] it was 1.1 µM. Further, the GI50 in the assay on PC-3 was determined as 5.04 µM; in the assay with NCI-H23, 3.79 µM; in the assay with HCT-15 (Homo sapiens, HCT-15) it was 4.99 µM; in the assay on ACHN, 1.17 µM; with MDA-MB-231 [3] (Homo sapiens, MDA-MB-231) it was 0.5 µM; with LOX IMVI it was 3.34 µM.

Take `O=C(CC1=CCCN(CCCc2ccccc2)C1=O)NO`: the IC50 with RAW264.7 [1], against Histone deacetylase and in the assay on RAW264.7 [2] was > 10 µM each time.

Regarding `O=C(CCC1=CCCN(CCCCc2ccccc2)C1=O)NO`, the IC50 in the assay on RAW264.7 [1] was 1.8 µM; at Histone deacetylase it was 0.13 µM; in the assay on RAW264.7 [2], 1.3 µM. Besides, the GI50 in the assay on PC-3 is 1.32 µM; in the assay on NCI-H23 it was 5.14 µM; in the assay with HCT-15 (Homo sapiens, HCT-15), 5.37 µM; in the assay on ACHN it was 2.5 µM; with MDA-MB-231 [3] (Homo sapiens, MDA-MB-231), 1.5 µM. In addition, the inhibition in vivo (commonly the relative decrease from the control value, in per cent) at 30 mg/kg in the assay with MDA-MB-231 [4] is 51%.

`COc1ccc(CN2CCC=C(CCC(=O)NO)C2=O)c(OC)c1`: the IC50 worked out at 5.2 µM with RAW264.7 [1], 0.5 µM at Histone deacetylase (read-out: IC50) and 5.06 µM with RAW264.7 [2]. For the same compound, the GI50 came out at 4.55 µM in the assay on PC-3; 7.98 µM in the assay on HCT-15 (Homo sapiens, HCT-15); 9.58 µM in the assay with ACHN; 2.67 µM in the assay on MDA-MB-231 [3] (Homo sapiens, MDA-MB-231); 6.63 µM in the assay on LOX IMVI.
